Screening results deposited in PubChem by Broad Institute.
Beta cell apopt = inhibitors of cytokine-induced beta cell apoptosis, primary screen, luminescence | INS-1E cytokine-induced death, ATP luminescence, 48 h; percent of positive-control rescue, neutral wells zero | protection from apoptosis, % (concentration not given with the values) | 300,000 tested, 0.8% active;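 active means Every replicate reaches about 75%, or at least half do and their mean reaches it too, limit read from the data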;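 further: 0% = cytokine-treated negative control wells and 100% = positive control rescue; higher means more ATP so stronger rescue from cytokine killing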
PolyA inh = polyadenylation inhibitors in yeast reporter cells, primary screen, luminescence, S. cerevisiae. activity score, % at 12 µM. 300,000 tested, 0.02% active. S. cerevisiae SKY197-pL101 polyadenylation reporter, beta-gal luminescence; efflux-impaired pdr1/pdr3 knockout yeast; score 100 = 6 SD above DMSO;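 active means lowest replicate activity score at least 50, where 100 means six control SD above control mean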;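 further: yeast exposed to compound for 9 h at 30 °C; higher score means more reporter readthrough which indicates perturbed polyadenylation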
Calb FLC = C. albicans growth inhibition with fluconazole, primary screen, CaCi-2 strain, Alamar Blue fluorescence; C. albicans CaCi-2 (fluconazole-resistant clinical isolate) + fluconazole, 48 h; 300,000 tested, 0.57% active; growth inhibition, % (concentration not given with the values);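 active means growth inhibition above about 58% in most replicates, limit read from the data, passing the limit was not always enough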;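 further: all wells also contain fluconazole at 8 µg/ml as a sub-toxic cotreatment; 0% = median of DMSO wells and 100% = median of geldanamycin control wells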
T cruzi inh = inhibitors of intracellular T. cruzi growth, primary screen, luminescence, NIH3T3 host cells; T. cruzi beta-gal in NIH3T3, 90 h; inhibition, % (concentration not given with the values); 300,000 tested, 1.4% active;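 active means mean inhibition across valid replicates above about 55%, limit read from the data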;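 further: signal also drops with host cell toxicity which is not excluded here; 0% = plate median of DMSO wells and 100% = zero luminescence signal; higher percent means less beta-gal luminescence so fewer parasites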
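Material: NIH/3T3 host cells with β-galactosidase reporter T. cruzi; Input: 5,000 host fibroblasts per well; Medium: DMEM, 2% fetal bovine serum; Compound: 50 nL DMSO compound solution per well; Schedule: 3 h host attachment, then at least 90 h co-culture; Detection: luminescent β-galactosidase signal after 60 min lysis.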
CSC inhib = cancer stem cell viability inhibitors, primary screen, luminescence; inhibition, % at 7.5 µM; cancer stem cell-like cells viability; 300,000 tested, 1.1% active; in the data active means inhibition above about 75%; tested in HMLE shEcad cells
HIF act = HIF pathway transcriptional activators, primary screen, cell-based, U2OS HRE-luciferase, luminescence; U2OS HRE-luciferase reporter; normalized: DMSO 0%, desferrioxamine 100%; activation, % at 7.5 µM (by protocol); 300,000 tested, 0.32% active;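 active means mean activation of at least 10% of the iron chelator positive control signal, with at least half of replicates also reaching 10%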
* hit, by the source's call; nt = no result shown. Most compounds without a hit are left out; they make up all but 3.1% or so of the library.

SMILES	Beta cell apopt	PolyA inh	Calb FLC	T cruzi inh	CSC inhib	HIF act
O=C(N/N=C/c1ccc([N+](=O)[O-])o1)c1cc(-c2ccc(-c3ccccc3)cc2)nc2ccccc12	24.2	9.0	-14.2	43.1	77.7*	-0.1
O=S(=O)(Nc1ccon1)c1ccc(F)c(F)c1	-0.1	3.0	-1.8	-6.9	-2.1	-0.4
N/C(=N\OC(=O)N1c2ccccc2Sc2ccccc21)c1ccccc1	10.0	-31.0	94.2*	82.4*	1.2	-0.4
Cc1cnc(NC(=O)c2cc3ccccc3o2)s1	0.8	-20.7	0.4	-3.0	0.9	-3.2
COc1cccc(/C=N/NC(=O)c2cc(-c3cccn3C)n[nH]2)c1O	26.0	4.2	103.2*	2.9	87.2*	nt
CC(=O)c1ccc(NC(=O)Nc2ccc([N+](=O)[O-])cc2)cc1	29.9	-15.1	2.3	-7.3	9.8	4.0
Cc1ccc(C(=O)Cn2nnc3c(sc4nc5c(c(-c6ccccc6)c43)CCC5)c2=O)cc1	0.5	-0.6	0.2	11.7	85.8*	-0.6
Cc1ccc(OCC(=O)Nc2cccc3ccccc23)c([N+](=O)[O-])n1	-1.1	nt	nt	nt	-22.2	nt
COc1ccc(S(=O)(=O)N2CCN(C(=O)CC3CC4CCC3C4)CC2)cc1 (stereo not drawn)	0.1	nt	nt	nt	-6.0	nt
CCCCN(C(=O)c1cc(CC)c(C)s1)c1c(N)n(CCC)c(=O)[nH]c1=O	nt	-9.5	-7.5	2.3	-9.7	-0.1
O=C1NN(c2ccc(Br)cc2)C(=O)/C1=C\c1ccc(O)cc1O	-3.0	-9.7	98.0*	4.4	2.1	-22.1
Cc1cc(N2CCN(C)CC2)nc2ccc(NC(=S)NCCC(C)C)cc12	0.0	-2.8	-13.7	57.4*	82.9*	0.4
CN1/C(=C\C(=O)COc2ccc3c(c2)OCO3)C(C)(C)c2ccccc21	60.5	-9.7	-5.5	56.0*	111.6*	1.1
O=C(Nc1ccccc1)C1=C[C@@H](c2ccc(C(F)(F)F)cc2)C[C@@H](OCc2ccc(CO)cc2)O1	11.7	-5.4	17.8	42.7	79.2*	-6.4
Cc1ccccc1CNS(=O)(=O)c1c(C)[nH]c(C)c1C(=O)N1CCCCC1	-2.9	21.8	-7.7	3.6	-1.2	-0.2
O=S(=O)(O)c1cc(O)c2c(O)c(N=Nc3cc(Cl)ccc3O)c(S(=O)(=O)O)cc2c1	49.7	-11.0	84.8*	-1.8	64.8	-5.1
OC(CNc1ncnc2sccc12)c1ccccc1 (stereo not drawn)	60.7	17.3	-0.4	0.8	-4.6	2.7
COc1cccc(CC2(CO)CCCN(C/C=C/c3ccccc3OC)C2)c1 (stereo not drawn)	3.4	15.7	-28.7	62.5*	32.8	0.2
O=S(=O)(c1cccs1)N1CCN(CC(O)COC2CCCc3ccccc32)CC1 (stereo not drawn)	-5.8	-15.2	-5.1	4.2	-10.0	-1.2
Cc1ccc(NC(=O)C(Cc2ccccc2)N2C(=O)C3C4CCC(C4)C3C2=O)cc1Cl (stereo not drawn)	5.9	1.9	-2.9	77.8*	-6.3	-0.7
Cc1cccc(-c2noc(CN(C)S(=O)(=O)c3cc(Cl)ccc3Cl)n2)c1	2.1	16.4	-26.7	32.4	44.1	167.5*
N/C(=N\N=C/c1ccc(Br)cc1)N/N=C\c1ccc(Br)cc1	2.3	-4.8	-19.7	39.5	102.5*	-0.6
CN(C)S(=O)(=O)c1ccc(N2CCCC2)c(C(=O)NCC2CCCCC2)c1	-3.0	1.9	-25.6	15.4	6.3	-1.1
CCN(CC)c1ccc(/C=N/NC(=O)OC(C)(C)C)cc1	-0.6	-0.5	-0.6	-3.2	-10.5	2.5
c1cc[n+](CCC[n+]2ccccc2)cc1	-4.2	8.9	13.0	-18.8	-0.3	-0.5
Clc1ccc(C2=NCCN2)cc1	-12.9	-16.2	-5.2	61.7*	5.5	0.0
CCC(=O)c1ccc(OCC(=O)N2CCc3cc(OC)c(OC)cc3C2)cc1	-4.8	nt	nt	nt	14.7	nt
